Reference: ChEMBL document CHEMBL1828602, “CNS and antimalarial activity of synthetic meridianin and psammopemmin analogs” (Bioorg Med Chem, 2011)

Key:
[1] = molecular target: Cyclin-dependent kinase 5 (Homo sapiens, UniProt Q00535); test: Inhibition of CDK5
[2] = Inhibition of PKA
[3] = Inhibition of PKG
HEp-2 = test: Cytotoxicity against human Hep2 cells; type: cell-based
HT-29 = test: Cytotoxicity against human HT-29 cells; type: cell-based
[4] = Cytotoxicity against mouse LMM3 cells; type: cell-based
[5] = molecular target: Cyclin-dependent kinase 2/cyclin A (Homo sapiens, UniProt P24941); test: Inhibition of human recombinant CDK2/cyclin A expressed in insect cells assessed as histone phosphorylation using [33P]gamma-ATP after 30 mins by scintillation counting
CDK9/cyclin T1 = CDK9/cyclin T1 (Homo sapiens, UniProt P50750); test: Inhibition of human recombinant CDK9/cyclin T expressed in insect cells assessed as pRB fragment (773 to 928) phosphorylation using [33P]gamma-ATP after 30 mins by scintillation counting
Sequence of CDK9/cyclin T1 (O60563 whole entry, the tested form may be a part): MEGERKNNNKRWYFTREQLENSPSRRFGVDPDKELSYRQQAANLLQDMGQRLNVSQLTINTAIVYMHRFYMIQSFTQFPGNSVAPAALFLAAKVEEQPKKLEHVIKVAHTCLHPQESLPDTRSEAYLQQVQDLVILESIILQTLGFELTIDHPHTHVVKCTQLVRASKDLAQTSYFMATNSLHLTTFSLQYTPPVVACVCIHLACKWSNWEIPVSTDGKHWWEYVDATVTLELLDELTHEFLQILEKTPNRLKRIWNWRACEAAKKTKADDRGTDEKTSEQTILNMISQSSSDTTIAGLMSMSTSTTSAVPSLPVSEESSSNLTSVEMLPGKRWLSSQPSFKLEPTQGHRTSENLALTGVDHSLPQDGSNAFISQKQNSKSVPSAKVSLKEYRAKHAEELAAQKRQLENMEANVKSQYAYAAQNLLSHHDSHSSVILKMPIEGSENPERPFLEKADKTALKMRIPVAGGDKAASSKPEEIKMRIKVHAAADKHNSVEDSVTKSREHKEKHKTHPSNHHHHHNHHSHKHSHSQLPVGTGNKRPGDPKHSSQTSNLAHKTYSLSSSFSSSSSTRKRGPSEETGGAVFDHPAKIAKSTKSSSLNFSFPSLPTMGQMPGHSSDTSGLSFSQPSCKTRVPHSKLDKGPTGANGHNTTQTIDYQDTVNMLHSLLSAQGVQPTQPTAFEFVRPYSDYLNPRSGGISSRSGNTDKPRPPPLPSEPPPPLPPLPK
Sequence of CDK9/cyclin T1 (P50750 whole entry, the tested form may be a part): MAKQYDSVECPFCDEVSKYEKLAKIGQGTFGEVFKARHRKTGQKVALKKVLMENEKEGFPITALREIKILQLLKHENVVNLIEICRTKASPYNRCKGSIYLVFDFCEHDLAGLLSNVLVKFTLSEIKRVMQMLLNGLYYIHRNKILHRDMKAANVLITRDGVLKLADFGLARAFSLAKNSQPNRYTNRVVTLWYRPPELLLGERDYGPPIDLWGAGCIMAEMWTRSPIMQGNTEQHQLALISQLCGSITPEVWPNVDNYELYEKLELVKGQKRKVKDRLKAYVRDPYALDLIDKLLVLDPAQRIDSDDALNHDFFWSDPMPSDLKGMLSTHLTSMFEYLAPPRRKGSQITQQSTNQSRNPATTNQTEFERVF

[6] = Inhibition of pig brain CK1delta/epsilon assessed as RRKHAAIGSpAYSITA phosphorylation using [33P]gamma-ATP after 30 mins by scintillation counting; design: species or system Sus scrofa
[7] = molecular target: 5-hydroxytryptamine receptor 1D (Homo sapiens, UniProt P28221); test: Displacement of [3H]5-carboximidotryptamine from 5-HT1D receptor after 1.5 hrs by scintillation counting
Sequence of 5-hydroxytryptamine receptor 1D (P28221 whole entry): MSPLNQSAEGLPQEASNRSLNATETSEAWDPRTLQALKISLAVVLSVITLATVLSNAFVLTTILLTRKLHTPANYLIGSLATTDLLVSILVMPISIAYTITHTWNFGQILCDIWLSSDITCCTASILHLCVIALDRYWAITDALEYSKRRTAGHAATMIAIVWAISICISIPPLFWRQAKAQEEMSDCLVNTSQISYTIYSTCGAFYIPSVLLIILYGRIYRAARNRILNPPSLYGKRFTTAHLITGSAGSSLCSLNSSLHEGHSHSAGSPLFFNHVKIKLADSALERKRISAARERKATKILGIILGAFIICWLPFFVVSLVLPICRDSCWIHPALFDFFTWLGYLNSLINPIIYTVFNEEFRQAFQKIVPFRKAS

[8] = molecular target: T1, 5-hydroxytryptamine receptor 2C (Homo sapiens, UniProt P28335); test: Displacement of [3H]mesulergine from 5-HT2C receptor after 1.5 hrs by scintillation counting
T1 sequence (P28335 whole entry): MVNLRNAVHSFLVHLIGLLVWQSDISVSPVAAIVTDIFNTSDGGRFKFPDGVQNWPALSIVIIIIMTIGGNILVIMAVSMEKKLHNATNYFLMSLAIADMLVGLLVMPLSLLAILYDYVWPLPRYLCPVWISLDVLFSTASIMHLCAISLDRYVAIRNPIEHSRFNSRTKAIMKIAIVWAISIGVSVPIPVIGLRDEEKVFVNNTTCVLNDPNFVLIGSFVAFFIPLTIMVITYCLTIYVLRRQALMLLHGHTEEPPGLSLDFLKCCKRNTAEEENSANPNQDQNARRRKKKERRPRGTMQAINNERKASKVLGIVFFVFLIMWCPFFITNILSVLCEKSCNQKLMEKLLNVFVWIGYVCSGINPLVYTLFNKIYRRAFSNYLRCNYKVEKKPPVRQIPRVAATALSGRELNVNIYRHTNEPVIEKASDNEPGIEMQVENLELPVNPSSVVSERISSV

[9] = molecular target: T2, 5-hydroxytryptamine receptor 1A (Homo sapiens, UniProt P08908); test: Displacement of [3H]8-OH-DPAT from 5-HT1A receptor after 1.5 hrs by scintillation counting
T2 sequence (P08908 whole entry): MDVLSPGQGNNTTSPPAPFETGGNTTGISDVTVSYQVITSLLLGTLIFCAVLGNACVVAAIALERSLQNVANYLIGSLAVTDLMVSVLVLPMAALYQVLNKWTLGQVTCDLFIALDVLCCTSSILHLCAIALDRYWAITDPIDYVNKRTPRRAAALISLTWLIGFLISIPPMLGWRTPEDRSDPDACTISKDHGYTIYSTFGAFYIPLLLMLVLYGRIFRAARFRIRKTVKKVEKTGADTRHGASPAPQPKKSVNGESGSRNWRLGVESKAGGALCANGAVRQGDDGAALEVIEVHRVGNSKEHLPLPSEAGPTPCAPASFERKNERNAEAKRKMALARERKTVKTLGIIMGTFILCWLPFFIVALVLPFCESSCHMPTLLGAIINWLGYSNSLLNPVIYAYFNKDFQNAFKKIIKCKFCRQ

[10] = molecular target: 5-hydroxytryptamine receptor 2B (Homo sapiens, UniProt P41595); test: Displacement of [3H]LSD from 5-HT2B receptor after 1.5 hrs by scintillation counting
Sequence of 5-hydroxytryptamine receptor 2B (P41595 whole entry): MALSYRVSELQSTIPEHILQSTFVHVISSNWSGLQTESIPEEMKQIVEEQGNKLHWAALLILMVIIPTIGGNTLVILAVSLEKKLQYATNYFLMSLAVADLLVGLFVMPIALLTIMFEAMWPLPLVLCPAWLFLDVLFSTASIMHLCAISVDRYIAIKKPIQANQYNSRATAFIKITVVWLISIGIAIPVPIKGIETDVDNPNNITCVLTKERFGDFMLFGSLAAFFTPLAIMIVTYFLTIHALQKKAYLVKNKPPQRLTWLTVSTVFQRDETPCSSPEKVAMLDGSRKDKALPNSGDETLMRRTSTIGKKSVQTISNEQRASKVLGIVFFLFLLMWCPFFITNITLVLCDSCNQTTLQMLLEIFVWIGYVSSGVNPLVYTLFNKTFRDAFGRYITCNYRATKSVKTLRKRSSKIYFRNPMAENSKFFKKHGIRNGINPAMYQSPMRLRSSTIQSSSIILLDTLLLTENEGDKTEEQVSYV

[11] = molecular target: 5-hydroxytryptamine receptor 5A (Homo sapiens, UniProt P47898); test: Displacement of [3H]LSD from 5-HT5A receptor after 1.5 hrs by scintillation counting
Sequence of 5-hydroxytryptamine receptor 5A (P47898 whole entry): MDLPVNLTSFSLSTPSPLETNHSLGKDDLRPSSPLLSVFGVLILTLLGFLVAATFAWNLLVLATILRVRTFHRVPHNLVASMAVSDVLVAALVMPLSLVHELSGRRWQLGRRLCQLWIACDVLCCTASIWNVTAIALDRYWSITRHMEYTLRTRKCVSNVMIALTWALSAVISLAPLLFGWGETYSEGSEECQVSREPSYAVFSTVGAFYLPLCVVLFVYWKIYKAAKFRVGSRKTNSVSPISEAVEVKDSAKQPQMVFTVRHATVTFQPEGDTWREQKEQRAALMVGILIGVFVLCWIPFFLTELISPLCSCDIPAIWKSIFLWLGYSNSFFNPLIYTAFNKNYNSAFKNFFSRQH

[12] = molecular target: 5-hydroxytryptamine receptor 7 (Homo sapiens, UniProt P34969); test: Displacement of [3H]LSD from 5-HT7 receptor after 1.5 hrs by scintillation counting
Sequence of 5-hydroxytryptamine receptor 7 (P34969 whole entry): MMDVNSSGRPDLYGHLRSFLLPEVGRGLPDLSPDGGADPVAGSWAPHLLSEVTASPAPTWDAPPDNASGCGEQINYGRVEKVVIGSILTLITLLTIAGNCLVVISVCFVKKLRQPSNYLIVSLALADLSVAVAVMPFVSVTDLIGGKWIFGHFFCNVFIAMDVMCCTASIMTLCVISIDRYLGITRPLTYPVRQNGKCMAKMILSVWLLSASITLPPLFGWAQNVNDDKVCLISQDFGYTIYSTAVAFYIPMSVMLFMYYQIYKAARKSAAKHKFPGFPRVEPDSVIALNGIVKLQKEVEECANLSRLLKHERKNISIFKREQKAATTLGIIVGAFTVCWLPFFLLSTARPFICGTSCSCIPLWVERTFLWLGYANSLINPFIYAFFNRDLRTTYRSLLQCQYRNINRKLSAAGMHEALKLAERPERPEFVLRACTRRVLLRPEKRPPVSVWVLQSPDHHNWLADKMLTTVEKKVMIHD

[13] = molecular target: Sodium-dependent dopamine transporter (Homo sapiens, UniProt Q01959); test: Displacement of [3H]WIN35428 from DAT after 1.5 hrs by scintillation counting
Sequence of Sodium-dependent dopamine transporter (Q01959 whole entry): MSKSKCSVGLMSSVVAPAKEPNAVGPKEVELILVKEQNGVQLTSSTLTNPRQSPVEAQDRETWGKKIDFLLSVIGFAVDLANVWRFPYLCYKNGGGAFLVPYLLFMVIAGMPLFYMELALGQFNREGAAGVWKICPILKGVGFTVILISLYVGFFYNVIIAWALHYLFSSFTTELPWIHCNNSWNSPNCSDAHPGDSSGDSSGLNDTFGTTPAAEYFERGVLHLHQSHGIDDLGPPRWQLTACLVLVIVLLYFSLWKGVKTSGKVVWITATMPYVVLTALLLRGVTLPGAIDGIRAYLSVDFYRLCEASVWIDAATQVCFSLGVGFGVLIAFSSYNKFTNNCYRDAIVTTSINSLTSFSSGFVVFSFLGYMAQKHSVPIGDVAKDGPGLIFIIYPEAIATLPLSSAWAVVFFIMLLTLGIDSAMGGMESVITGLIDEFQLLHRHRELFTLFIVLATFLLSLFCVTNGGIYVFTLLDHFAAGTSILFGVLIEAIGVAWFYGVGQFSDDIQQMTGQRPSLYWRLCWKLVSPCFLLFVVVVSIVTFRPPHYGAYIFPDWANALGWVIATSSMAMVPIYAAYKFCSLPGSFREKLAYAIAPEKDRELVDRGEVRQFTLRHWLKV

[14] = molecular target: T3, Muscarinic acetylcholine receptor M5 (Homo sapiens, UniProt P08912); test: Displacement of [3H]QNB from muscarinic acetylcholine M5 receptor after 1.5 hrs by scintillation counting
T3 sequence (P08912 whole entry): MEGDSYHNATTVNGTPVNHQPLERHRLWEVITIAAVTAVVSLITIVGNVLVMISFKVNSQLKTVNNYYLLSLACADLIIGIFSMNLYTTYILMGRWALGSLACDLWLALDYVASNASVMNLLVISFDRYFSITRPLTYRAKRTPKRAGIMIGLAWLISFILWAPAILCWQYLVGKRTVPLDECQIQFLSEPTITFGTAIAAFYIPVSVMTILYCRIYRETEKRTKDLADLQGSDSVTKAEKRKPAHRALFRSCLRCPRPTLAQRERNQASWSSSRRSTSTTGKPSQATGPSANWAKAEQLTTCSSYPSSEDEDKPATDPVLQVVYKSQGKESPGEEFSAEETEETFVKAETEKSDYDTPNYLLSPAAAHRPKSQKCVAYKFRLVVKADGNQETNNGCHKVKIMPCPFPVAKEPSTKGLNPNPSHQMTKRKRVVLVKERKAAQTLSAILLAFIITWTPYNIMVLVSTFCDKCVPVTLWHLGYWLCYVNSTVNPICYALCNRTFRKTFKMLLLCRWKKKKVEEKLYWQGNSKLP

D(1B) dopamine receptor = D(1B) dopamine receptor (Homo sapiens, UniProt P21918); test: Displacement of [3H][…] from dopamine D5 receptor after 1.5 hrs by scintillation counting
Sequence of D(1B) dopamine receptor (P21918 whole entry): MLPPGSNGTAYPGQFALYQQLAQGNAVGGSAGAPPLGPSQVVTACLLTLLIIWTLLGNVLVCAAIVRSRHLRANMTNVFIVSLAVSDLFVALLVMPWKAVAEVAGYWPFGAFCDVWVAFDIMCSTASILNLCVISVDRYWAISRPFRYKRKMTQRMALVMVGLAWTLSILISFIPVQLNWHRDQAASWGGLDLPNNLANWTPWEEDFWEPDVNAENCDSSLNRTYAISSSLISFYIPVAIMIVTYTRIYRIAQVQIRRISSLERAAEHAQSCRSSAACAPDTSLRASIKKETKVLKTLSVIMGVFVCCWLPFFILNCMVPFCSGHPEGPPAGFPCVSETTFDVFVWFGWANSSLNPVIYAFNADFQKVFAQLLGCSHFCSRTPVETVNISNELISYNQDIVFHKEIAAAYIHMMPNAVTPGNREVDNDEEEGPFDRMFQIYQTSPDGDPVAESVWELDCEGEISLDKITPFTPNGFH

Plasmodium falciparum = test: Antimalarial activity against transgenic Plasmodium falciparum 3D7 infected in human A positive erythrocytes after 72 hrs by luciferase reporter gene assay; type: functional, organism-based; details: 3D7, 72 h
Procedure, shortened: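 Luciferase-expressing P. falciparum 3D7 kept in RPMI 1640 without phenol red, 10% heat-inactivated A+ human plasma, 4% washed A+ erythrocytes, 90% N2/5% O2/5% CO2, 37 °C. Ring-stage cultures (>70% rings) diluted to 0.5% parasitemia, 1.5% hematocrit. Eleven-point duplicate twofold series, final 100 to 0.098 µg/mL. Incubated 72 h, frozen at −20 °C, lysed, luminescence read (5 s integration). IC50 by nonlinear regression.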

A549 = test: Cytotoxicity against human A549 cells after 72 hrs; type: cell-based
Procedure, shortened: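 A549 cells at 12,000 per well in DMEM F12 (no HEPES or phenol red) with 2% FBS and 1% penicillin–streptomycin, preincubated 24 h at 37 °C, 5% CO2. Compounds then added, 72 h incubation. Viability by MTS-type tetrazolium reagent, 1 h at 37 °C, absorbance at 490 nm. IC50 determined.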

SH-SY5Y = test: Cytotoxicity against human SH-SY5Y cells by MTS assay; type: cell-based

Sequence of Cyclin-dependent kinase 5 (Q00535 whole entry): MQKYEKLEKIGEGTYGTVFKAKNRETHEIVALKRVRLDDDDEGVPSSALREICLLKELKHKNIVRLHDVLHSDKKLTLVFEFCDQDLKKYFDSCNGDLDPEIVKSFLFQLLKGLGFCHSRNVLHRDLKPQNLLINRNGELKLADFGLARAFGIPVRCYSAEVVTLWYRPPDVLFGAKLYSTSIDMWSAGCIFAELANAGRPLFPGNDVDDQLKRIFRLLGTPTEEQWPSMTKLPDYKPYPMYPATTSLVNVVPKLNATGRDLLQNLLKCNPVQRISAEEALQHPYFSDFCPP

Compound | Ki [7] [µM] | Ki [8] [µM] | Ki [9] [µM] | Ki [10] [µM] | IC50 [11] [µM] | IC50 [12] [µM] | Ki [14] [µM] | Ki (D(1B) dopamine receptor) [µM] | IC50 (Plasmodium falciparum) [µM] | IC50 (A549; Homo sapiens, A549, 72 h) [µM] | IC50 [13] [µM] | IC50 [14] [µM] | IC50 [8] [µM] | IC50 [9] [µM] | IC50 [10] [µM] | further results
Nc1nccc(-c2c[nH]c3cccc(O)c23)n1 [MERIDIANIN A] | > 10 | > 10 | 0.684 | 0.15 | > 10 | > 10 | > 10 | > 10 | 12 | 15 | – | – | – | – | – | IC50 [1]: 3.5 µM; IC50 [2]: 11 µM; IC50 [3]: 200 µM; IC50 (HEp-2): > 100 µM; IC50 (HT-29): > 100 µM; IC50 [4]: > 100 µM; IC50 [5]: 3.1 µM; IC50 (CDK9/cyclin T1): 2.4 µM; IC50 [6]: 1.1 µM; Ki [13]: 2.35 µM; IC50 (SH-SY5Y): > 30 µM
COc1cccc2[nH]cc(-c3ccnc(N)n3)c12 | > 10 | > 10 | 1.35 | 0.088 | – | – | – | > 10 | 40 | > 420 | > 10 | > 10 | – | – | – | Ki [11]: 1.53 µM; Ki [12]: 1.99 µM
Nc1nc(Br)ncc1-c1c[nH]c2cccc(O)c12 [PSAMMOPEMMIN A] | > 10 | – | – | – | > 10 | > 10 | – | > 10 | > 33 | > 219 | > 10 | > 10 | > 10 | > 10 | > 10 | –
Nc1nc(Cl)ncc1-c1c[nH]c2cccc(O)c12 | – | – | – | – | > 10 | > 10 | 7.04 | > 10 | > 38 | > 256 | > 10 | – | > 10 | > 10 | > 10 | IC50 [7]: > 10 µM
CC1=C[C@H]2O[C@@H]3C[C@H]4OC(=O)/C=C\C=C\[C@H]([C@@H](C)O)OCC/C(C)=C/C(=O)OC[C@@]2(CC1)[C@]4(C)[C@]31CO1 [RORIDIN E] | – | – | – | – | – | – | – | – | – | – | – | – | – | – | – | IC50 (A549; a549): < 9.7 µM
CCN(CC)c1nccc(-c2c[nH]c3cc(Cl)ccc23)n1 [MERIDOQUIN] | – | – | – | – | – | – | – | – | 200 | > 333 | – | – | – | – | – | –
